Experimental data from ChEMBL document CHEMBL1125292, “Synthesis of novel 2-phenyl-2H-pyrazolo[4,3-c]isoquinolin-3-ols: topological comparisons with analogues of 2-phenyl-2,5-dihydropyrazolo[4,3-c]quinolin-3(3H)-ones at benzodiazepine receptors” (J Med Chem, 1992).

target: GABA-A receptor; anion channel; test: Concentration to inhibit [3H]flunitrazepam binding to rat cerebral cortical membrane
Method in brief: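 Rat cerebral cortex homogenized in 50 mM Tris-HCl pH 7.4, centrifuged 20000g 20 min at 4 °C, washed three times, resuspended in 50 volumes. Triplicate incubations with [3H]flunitrazepam (~1 nM final) at 4 °C for 120 min, ended by GF/B filtration and ice-cold buffer washes. Nonspecific binding defined with 10 μM unlabeled flunitrazepam.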

IC50 [nM] | SMILES
> 2000 | COc1ccc(-n2[nH]c3c(ncc4ccccc43)c2=O)cc1
> 2000 | [O-]c1c2c(nn1-c1ccc(F)cc1)c1ccccc1c[n+]2Cc1ccccc1
> 2000 | O=c1c2ncc3ccccc3c2[nH]n1-c1ccc(F)cc1
> 2000 | O=c1c2ncc3ccccc3c2[nH]n1-c1ccccc1
0.9 | COc1ccc(-n2nc3c4ccccc4[nH]cc-3c2=O)cc1
> 2000 | c1ccc2c(c1)cnc1c3ccccc3[nH]c21
> 2000 | Sc1c2ncc3ccccc3c2nn1-c1ccccc1
> 2000 | COc1ccc(-n2nc3c4ccccc4c[n+](Cc4ccccc4)c3c2[O-])cc1
> 2000 | Oc1c2ncc3ccccc3c2nn1-c1ccc(Cl)cc1
> 2000 | [O-]c1c2c(nn1-c1ccc(Cl)cc1)c1ccccc1c[n+]2Cc1ccccc1
> 2000 | Clc1c2ncc3ccccc3c2nn1-c1ccccc1
> 2000 | [O-]c1c2c(nn1-c1ccccc1)c1ccccc1c[n+]2Cc1ccccc1
